Bioassay records deposited in PubChem by Broad Institute.
Rows were chosen to be rich in hits. Some 2.6% of all compounds tested hit in one or more screens of this group.
PvdQ acylase: blocks Pseudomonas aeruginosa PvdQ acylase activity. purified PvdQ acylase, fluorescence plate reader. inhibition, % at 10 µM. 340,000 compounds, 0.063% hits. AID 488965; in the data active = inhibition above about 30%, passing the limit was not always enough; inconclusive = no clear call, values can overlap the other calls;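 note: 0% = vehicle neutral wells and 100% = reference inhibitor wells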
SR-BI uptake up: activators of SR-BI mediated HDL lipid uptake; activation, % at 12.5 µM; 320,000 compounds, 0.096% hits; AID 504775; CHO ldlA[mSR-BI] cells, DiI-HDL uptake fluorescence, 3 h; 100 = double the neutral-control signal;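 active = mean replicate activation of at least 60% and every replicate at or above 60%; inconclusive = mean or all-replicate condition met, but not both; inactive = mean below 60% and not all replicates reaching 60%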;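 note: 0% = median plate neutral-control signal and 100% = twice that signal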
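Test system: SR-BI-overexpressing, LDLR-lacking CHO cells. Measured by: DiI fluorescence, bottom read. Medium: Ham's F12 with 0.5% BSA, HEPES 25 mM, pH 7.4. Timing: 3 h uptake period with compound, 37 °C.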
SR-BI DiI inh: blocks mouse SR-BI lipid uptake from DiI-HDL. ldlA[mSR-BI] CHO cells, DiI-HDL uptake fluorescence, 3 h. Q61009. inhibition, % at 12.5 µM. 320,000 compounds, 0.96% hits;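 active = mean replicate inhibition of at least 70% and a set share of replicates each scoring 70 or more; inconclusive = meets just one of the two criteria; inactive = fails both criteria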;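 note: 0% = median of neutral control wells and 100% = median of positive control wells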
Ecoli rRNA inh: inhibits bacterial ribosomal RNA function over humanized ribosomes. E. coli WT GFP vs humanized-ribosome RFP mutants, fluorescence, 24 h; stronger effect = lower value; DMSO median 0, no signal -100. GFP signal change (wild-type ribosome), % (test concentration not listed). 350,000 compounds, 1.6% hits. AID 720706;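 active = significant combined selectivity score with lowered wild-type GFP, culture density cut under 30%, mutant RFP and density less affected; inactive = any of these conditions unmet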
dFosB activator: mouse delta FosB homodimer activation. activation, % at 25 µM. 340,000 compounds, 0.99% hits. P13346. purified delta FosB, TAMRA-CDK5 oligo fluorescence polarization; percent of positive-control signal above neutral wells;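 active = mean activation above about 17%, with every replicate also reaching it, limit read from the data, passing the limit was not always enough; inconclusive = only one of the two conditions met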
Target sequence (P13346 whole entry, looked up): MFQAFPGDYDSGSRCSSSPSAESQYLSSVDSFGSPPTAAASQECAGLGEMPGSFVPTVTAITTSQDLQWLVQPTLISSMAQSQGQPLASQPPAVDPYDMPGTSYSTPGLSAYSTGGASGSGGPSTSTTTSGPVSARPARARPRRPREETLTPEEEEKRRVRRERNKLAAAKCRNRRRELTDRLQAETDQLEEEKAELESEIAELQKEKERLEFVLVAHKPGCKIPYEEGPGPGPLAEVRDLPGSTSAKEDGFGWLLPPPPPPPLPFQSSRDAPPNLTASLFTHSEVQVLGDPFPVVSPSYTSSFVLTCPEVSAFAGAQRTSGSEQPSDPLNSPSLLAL
Xi reactivation: reactivates the inactive X chromosome in mouse fibroblasts; activation, % at 7.58 µM; XiGFP mouse fibroblasts, % GFP-positive cells imaging, 3 d; cells co-treated with 5-aza-dC sensitizer; scaled so ellipticine positive control = 100%; 360,000 compounds, 0.055% hits;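 active = mean normalized replicate activation at least 10% and every replicate at or above 10%; inconclusive = only one of the two criteria met; inactive = mean below 10% and not all replicates reach 10%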;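 note: 0% = median of on-plate neutral control wells and 100% = ellipticine 6 µM median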
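System: XiGFP fibroblasts, SV40-immortalized. Medium: DMEM plus 5-aza-dC sensitizer. Doses: single point. Timing: 3 d treatment, 15 min room-temperature fixation. Control set: ellipticine 6 µM.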
* = called active by the depositor; u = inconclusive; x = no result given.

SMILES	PvdQ acylase	SR-BI uptake up	SR-BI DiI inh	Ecoli rRNA inh	dFosB activator	Xi reactivation
CC(C)C[C@H]1CNC(=S)N1C[C@H]1CCCN1C[C@H](Cc1ccc(O)cc1)N1C[C@H](Cc2ccccc2)N(CCc2ccccc2)C1=S	x	x	x	12	x	0
Clc1cccc(Cl)c1COn1nnc2ccccc21	-8	16	-16	x	-10	x
Fc1cc(F)c(C2SCCN2C(=S)Nc2cccc(C(F)(F)F)c2)c(F)c1 (stereo unspecified)	-14	-42	42	-50	-1	1
CC(C)c1ccc(NS(=O)(=O)c2ccc3c(c2)NC(=O)CO3)cc1	-12	1	-1	0	-15	0
CCc1c(O)nc(SCC(=O)Nc2ccc(OC)cc2)n(C2CCCCC2)c1=O	-8	12	-12	x	-6	x
Cc1ccc(N2C(=O)c3cccc4c(N)ccc(c34)C2=O)c2cccnc12	-3	x	x	35	-5	116*
CCn1c(CNC(=O)COc2ccc(C(C)C)cc2)nnc1SCC(=O)Nc1cc(F)ccc1C	6	-39	39	x	-5	x
COc1ccccc1NC(=O)CSc1nnnn1Cc1ccccc1	-1	-8	8	-29*	-5	x
CCOC(=O)c1cnc2ccc(C(=O)OC)cc2c1NCCN1CCOCC1	-10	0	0	-27*	-22	x
COc1ccc(S(=O)(=O)N(C)C[C@@H]2Oc3cc(C#CC4CCCCC4)ccc3S(=O)(=O)N([C@H](C)CO)C[C@H]2C)cc1	x	x	x	4	x	-1
COc1cc2nc(NCCCN3CCN(C)CC3)n3nc(-c4ccccc4)nc3c2cc1OC	-19	1	-1	x	166*	x
CC1Cc2ccccc2N1C(=S)NC(=O)c1ccco1 (stereo unspecified)	-4	2	-2	-27*	-2	0
O=C(Nc1ccccc1)c1ccc2c(c1)OCCO2	-9	8	-8	x	2	x
COc1ccc(OC)c(NC(=O)COC(=O)c2c3c(nc4ccccc24)CCCC3)c1	-7	-68	68	-28*	-1	x
CCNC(=S)N/N=C/c1cccc(C)c1	9	22	-22	-14*	1	0
COc1cccc(CN(C)C(=S)Nc2ccc(C)c(C)c2)c1	0	1	-1	-25*	-7	0
CCC(C)[C@H](NC(=O)NCc1ccco1)C(=O)OC (stereo partly specified)	-1	1	-1	20	-2	0
COc1ccc(C(=O)N2CCN(Cc3cc(OC)ccc3OC)CC2)cc1	-14	-25	25	7	-6	0
COc1ccc(NC(=S)N(Cc2ccc(Cl)cc2)Cc2ccc(C(=O)O)cc2)cc1Cl	2	-8	8	-32*	-19	0
CCSc1nnc(NC(=O)CSc2nc3c(c(=O)n2-c2ccccc2)SCC3)s1	-16	28	-28	x	4	x
O=C(Nc1nc(-c2ccccc2)cs1)c1cccc([N+](=O)[O-])c1	-16	-51	51	x	2	x
COC(=O)c1cccc(NC(=O)Cc2nc(-c3ccccc3)sc2-c2ccc(C)cc2)c1	4	-71	71*	x	-5	0
COc1ccc(C(=O)Nc2cccc3cccnc23)cc1OC	-8	-79	79*	1	-34	x
COc1ccccc1NC(=O)CSc1nnc(CNC(=O)c2ccco2)n1C	9	12	-12	4	-2	0
NNC(=O)c1cccc(S(=O)(=O)Nc2cc(Cl)ccc2Cl)c1	7	x	x	-20*	-9	0
SMILES	PvdQ acylase	SR-BI uptake up	SR-BI DiI inh	Ecoli rRNA inh	dFosB activator	Xi reactivation
COc1ccc(-c2oc3ccc(-c4ccc(OC)nc4)cc3c2C#CC2(O)CCCCC2)cc1	-31	-85	85*	7	-8	0
Cn1c(/C(C#N)=C/c2cccc(O)c2)nc2ccccc21	12	-18	18	-24*	-10	0
CC1CC(C)CN(S(=O)(=O)c2ccc(C(=O)N3CC(C)OC(C)C3)cc2)C1 (stereo unspecified)	-3	15	-15	10	2	0
CCN1C(=O)C(CC(=O)Nc2ccc(OC)cc2)N(Cc2cccs2)C1=S (stereo unspecified)	8	-3	3	-31*	-2	x
COc1ccc(N(CC(=O)N2CCC(Cc3ccccc3)CC2)S(C)(=O)=O)cc1	16	5	-5	-21*	3	0
CNC(=O)CSCc1c(Cl)cccc1Cl	9	3	-3	x	-1	x
Nc1nc(CSC(=S)N2CCOCC2)nc(Nc2ccccc2)n1	-10	-12	12	x	-12	0
S=c1[nH]nc(Cc2ccccc2)n1-c1ccccc1	-7	35	-35	x	1	x
CCOC(=O)c1c(NC(=O)CN2CCCCC2)sc2c1CCN(C(=O)OCC)C2	-11	-22	22	-38*	-13	x
Cc1[nH]n(-c2cccc(Cl)c2)c(=O)c1C=NCc1ccco1	-1	1	-1	5	0	0
CCOC(=O)c1c(NC(=O)Nc2ccccc2)sc(C)c1C	16	-85	85*	x	-1	x
CO[C@@H]1CN(C)C(=O)c2ccc(NS(C)(=O)=O)cc2OC[C@@H](C)N(C(=O)CN(C)C)C[C@H]1C	x	x	x	-1	x	0
NC(=S)N/N=C\c1ccccc1OCc1ccccc1	-4	-50	50	-26*	1	0
COc1ccc(/C=N/Nc2nncc3ccccc23)c(OC)c1	-8	-76	76*	x	-2	0
O=S(=O)(NCCC1CC1(Cl)Cl)c1ccc(Cl)cc1 (stereo unspecified)	28	-10	10	-48*	-3	0
Cc1ccc(-n2nc3c(N4CCC(C(=O)NCc5ccccc5C)CC4)nnc(C)c3c2C)cc1	-12	-32	32	x	28*	x
COc1ccc(Br)c(C(=O)OCC(=O)N2CCc3ccccc32)c1	-2	-20	20	10	-5	0
O=C(N/N=C/C1CC=CCC1)c1ccc(Cl)cc1O (stereo unspecified)	-13	4	-4	-29*	-3	0
O=C(Nc1ccncc1)C1c2ccccc2Oc2ccccc21	-5	16	-16	x	0	x
CCN=c1scc(C)n1/N=C/c1cc(Br)c(O)c(OC)c1	7	-72	72*	-6	-14	0
